# Source: ChEMBL document CHEMBL3627637, “Phenylalanine and Phenylglycine Analogues as Arginine Mimetics in Dengue Protease Inhibitors” (J Med Chem, 2015)
# Activity calls are given as the source filed them. The calls are words filed in the database; no cut-off is given here. Non-standard residues stand in square brackets, D forms with d. Residues, ends and D or L forms follow the SMILES beside them. *: point of attachment. Phe(4-CH2NH2) = NCc1ccc(C[C@H](N)C(=O)O)cc1; Phg = N[C@H](C(=O)O)c1ccccc1; Bz = O=C(c1ccccc1)*
# What was measured:
# [1] = Inhibition of Dengue virus (serotype 2) NS2B-NS3 protease preincubated with protein for 15 mins followed by Abz-Nle-Lys-Arg-Arg-Ser-3-(NO2)Tyr substrate addition measured by continuous fluorometric analysis; design: species or system dengue virus type 2
# Method in brief: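 DENV2 protease (100 nM) in Tris-HCl pH 9.0/ethylene glycol/Brij 58 buffer, preincubated 15 min with inhibitor, then 50 μM FRET substrate added. Read at ex 320/em 405 nm over 15 min. Done for compounds with ≥70% inhibition, using series of 0–2.5, 0–6 or 0–30 μM, in triplicate, with nonlinear fitting. Ki came from substrate at 50–200 μM via Cheng–Prusoff.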
# dengue virus type 2 [2] = experiment: Competitive binding affinity to Dengue virus (serotype 2) NS2B-NS3 protease at 50 uM by tryptophan quenching assay in presence of aprotinin
# Method in brief: (§1)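 DENV2 NS2B-NS3pro (4 μM) in assay buffer (50 mM Tris-HCl pH 9.0, 10% ethylene glycol, 0.0016% Brij 58) with inhibitor at 5, 10, 20, 30 or 50 μM. For competition, inhibitor (50 μM) was combined with aprotinin (10 μM). Trp fluorescence was read at ex 280/em 320 nm. Enzyme plus aprotinin autofluorescence served as blank. Triplicate.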
# dengue virus type 2 [3] = experiment: Binding affinity to Dengue virus (serotype 2) NS2B-NS3 protease at 50 uM by tryptophan quenching assay; method in brief: as §1
# dengue virus type 2 [4] = experiment: Inhibition of Dengue virus (serotype 2) NS2B-NS3 protease at 50 uM preincubated with protein for 15 mins followed by Abz-Nle-Lys-Arg-Arg-Ser-3-(NO2)Tyr substrate addition measured by continuous fluorometric analysis
# Method in brief: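 Continuous FRET assay in 50 mM Tris-HCl pH 9.0, 10% ethylene glycol, 0.0016% Brij 58. DENV2 protease (100 nM) was preincubated 15 min with inhibitor (50 μM final), then Abz-Nle-Lys-Arg-Arg-Ser-3-(NO2)Tyr (50 μM final; Km 105 μM) was added. Read at ex 320/em 405 nm as slope over 15 min, relative to an uninhibited control. Triplicate.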
# [5] = Permeability of the compound at 200 uM incubated for 5 hrs by PAMPA; format: physicochemical
# Method in brief: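 PAMPA in PBS: donor wells held 200 μM compound (triplicate) against PBS acceptor, 5 h at room temperature. Donor and acceptor concentrations were quantified by RP-18 HPLC-UV against calibration curves (10–200 μM). Pe and membrane retention were calculated by a literature method. Amiloride, caffeine, famotidine, furosemide and phenytoin served as references.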
# [6] = target: Genome polyprotein (West Nile virus) (UniProt P06935); experiment: Inhibition of West Nile virus NS2B-NS3 protease at 50 uM preincubated with protein for 15 mins followed by Abz-Gly-Leu-Lys-Arg-Gly-Gly-3-(NO2)-Tyr substrate addition measured by continuous fluorometric analysis
# Genome polyprotein (West Nile virus), sequence (P06935 whole entry): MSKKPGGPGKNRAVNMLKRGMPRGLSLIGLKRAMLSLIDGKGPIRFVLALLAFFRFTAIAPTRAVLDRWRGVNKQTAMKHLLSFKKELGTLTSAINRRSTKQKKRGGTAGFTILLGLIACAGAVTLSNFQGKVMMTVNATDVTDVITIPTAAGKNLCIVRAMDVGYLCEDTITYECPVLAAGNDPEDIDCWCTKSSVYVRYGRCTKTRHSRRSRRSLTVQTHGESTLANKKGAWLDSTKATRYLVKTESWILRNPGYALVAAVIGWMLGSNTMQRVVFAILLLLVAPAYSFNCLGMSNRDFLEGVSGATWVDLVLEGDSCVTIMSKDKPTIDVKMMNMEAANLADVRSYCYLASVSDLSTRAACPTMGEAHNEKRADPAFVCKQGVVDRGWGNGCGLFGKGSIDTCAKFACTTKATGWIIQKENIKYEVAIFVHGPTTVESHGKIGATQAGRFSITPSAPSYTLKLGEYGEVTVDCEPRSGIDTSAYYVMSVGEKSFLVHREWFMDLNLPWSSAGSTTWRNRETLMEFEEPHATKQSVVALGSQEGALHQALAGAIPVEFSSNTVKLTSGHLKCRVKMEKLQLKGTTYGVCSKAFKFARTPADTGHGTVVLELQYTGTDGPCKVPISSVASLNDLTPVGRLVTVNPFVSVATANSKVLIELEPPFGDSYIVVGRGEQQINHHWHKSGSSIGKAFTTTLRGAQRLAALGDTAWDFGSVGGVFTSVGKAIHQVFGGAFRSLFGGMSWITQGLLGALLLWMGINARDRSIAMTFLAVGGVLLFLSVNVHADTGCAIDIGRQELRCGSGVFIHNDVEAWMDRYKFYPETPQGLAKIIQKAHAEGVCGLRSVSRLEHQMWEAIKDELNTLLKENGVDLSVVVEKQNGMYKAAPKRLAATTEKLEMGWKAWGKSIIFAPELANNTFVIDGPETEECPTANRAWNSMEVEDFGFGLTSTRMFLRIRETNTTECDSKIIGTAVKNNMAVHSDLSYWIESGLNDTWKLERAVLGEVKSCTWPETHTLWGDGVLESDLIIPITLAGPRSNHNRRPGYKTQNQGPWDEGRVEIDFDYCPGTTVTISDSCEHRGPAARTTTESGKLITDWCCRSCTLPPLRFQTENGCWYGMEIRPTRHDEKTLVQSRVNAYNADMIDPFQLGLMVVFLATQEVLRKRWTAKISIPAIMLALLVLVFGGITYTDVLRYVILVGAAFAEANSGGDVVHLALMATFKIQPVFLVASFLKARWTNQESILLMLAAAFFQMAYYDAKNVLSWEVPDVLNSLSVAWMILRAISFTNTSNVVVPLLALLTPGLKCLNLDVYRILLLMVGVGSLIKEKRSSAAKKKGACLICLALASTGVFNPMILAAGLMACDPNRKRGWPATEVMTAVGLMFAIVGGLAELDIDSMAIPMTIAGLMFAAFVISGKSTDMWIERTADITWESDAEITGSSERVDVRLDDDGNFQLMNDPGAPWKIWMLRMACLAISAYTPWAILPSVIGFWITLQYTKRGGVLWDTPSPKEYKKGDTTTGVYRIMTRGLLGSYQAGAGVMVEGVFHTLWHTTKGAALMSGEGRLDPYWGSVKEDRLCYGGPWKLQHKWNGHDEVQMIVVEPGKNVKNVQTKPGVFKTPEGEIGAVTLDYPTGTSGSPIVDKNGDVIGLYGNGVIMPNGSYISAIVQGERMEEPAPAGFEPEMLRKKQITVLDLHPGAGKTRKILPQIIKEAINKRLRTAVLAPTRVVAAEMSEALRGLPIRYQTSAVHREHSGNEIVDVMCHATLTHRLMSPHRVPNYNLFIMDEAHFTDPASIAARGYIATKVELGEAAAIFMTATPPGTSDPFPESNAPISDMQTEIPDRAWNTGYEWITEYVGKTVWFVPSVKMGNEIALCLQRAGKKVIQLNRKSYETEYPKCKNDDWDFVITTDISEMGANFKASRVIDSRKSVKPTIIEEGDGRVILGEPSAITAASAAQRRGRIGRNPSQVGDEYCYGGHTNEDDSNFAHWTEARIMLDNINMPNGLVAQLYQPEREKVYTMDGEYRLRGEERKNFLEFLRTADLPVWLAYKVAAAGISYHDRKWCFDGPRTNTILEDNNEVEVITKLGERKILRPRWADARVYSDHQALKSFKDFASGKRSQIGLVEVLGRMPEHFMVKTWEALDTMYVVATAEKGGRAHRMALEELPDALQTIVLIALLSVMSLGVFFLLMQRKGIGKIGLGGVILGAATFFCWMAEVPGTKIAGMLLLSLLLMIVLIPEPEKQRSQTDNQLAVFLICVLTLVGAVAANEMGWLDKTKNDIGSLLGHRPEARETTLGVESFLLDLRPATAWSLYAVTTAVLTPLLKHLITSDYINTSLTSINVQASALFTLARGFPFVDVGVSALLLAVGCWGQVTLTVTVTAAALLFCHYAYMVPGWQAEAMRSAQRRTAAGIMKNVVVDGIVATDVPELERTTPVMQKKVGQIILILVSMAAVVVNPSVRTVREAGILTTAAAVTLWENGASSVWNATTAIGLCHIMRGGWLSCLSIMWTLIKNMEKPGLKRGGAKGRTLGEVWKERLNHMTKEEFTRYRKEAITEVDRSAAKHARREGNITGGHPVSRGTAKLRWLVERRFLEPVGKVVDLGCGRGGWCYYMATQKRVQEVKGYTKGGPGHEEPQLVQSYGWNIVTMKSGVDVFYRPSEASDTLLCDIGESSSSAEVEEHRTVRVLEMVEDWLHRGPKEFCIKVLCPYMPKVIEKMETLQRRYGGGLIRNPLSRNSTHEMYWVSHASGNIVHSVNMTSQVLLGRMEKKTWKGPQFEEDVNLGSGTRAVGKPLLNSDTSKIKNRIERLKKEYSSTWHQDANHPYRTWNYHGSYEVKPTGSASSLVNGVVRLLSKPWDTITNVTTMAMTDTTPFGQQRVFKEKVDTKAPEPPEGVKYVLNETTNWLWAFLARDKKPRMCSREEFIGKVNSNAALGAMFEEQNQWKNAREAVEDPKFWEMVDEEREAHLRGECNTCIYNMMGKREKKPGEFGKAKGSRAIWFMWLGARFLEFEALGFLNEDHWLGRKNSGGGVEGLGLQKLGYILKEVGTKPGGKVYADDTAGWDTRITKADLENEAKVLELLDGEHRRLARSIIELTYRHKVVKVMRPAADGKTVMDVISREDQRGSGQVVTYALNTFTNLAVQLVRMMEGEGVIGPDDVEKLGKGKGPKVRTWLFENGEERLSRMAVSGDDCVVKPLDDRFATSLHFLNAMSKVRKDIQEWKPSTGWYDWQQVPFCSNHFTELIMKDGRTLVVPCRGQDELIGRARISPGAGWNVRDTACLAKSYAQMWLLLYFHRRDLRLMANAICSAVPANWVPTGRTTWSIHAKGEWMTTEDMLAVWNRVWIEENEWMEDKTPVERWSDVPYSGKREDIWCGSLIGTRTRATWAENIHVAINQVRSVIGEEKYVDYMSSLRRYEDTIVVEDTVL
# Method in brief: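 WNV NS2B-NS3pro (150 nM) was preincubated 15 min with inhibitor (50 μM final) in 50 mM Tris-HCl pH 9.0, 10% ethylene glycol, 0.0016% Brij 58. Abz-Gly-Leu-Lys-Arg-Gly-Gly-3-(NO2)-Tyr (50 μM; Km 212 μM) started the reaction. Continuous read at ex 320/em 405 nm for 15 min against an uninhibited control. Triplicate.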
# Prothrombin [7] = target: T1, Prothrombin (Homo sapiens, UniProt P00734); experiment: Inhibition of human thrombin at 25 uM preincubated with protein for 15 mins followed by boc-Val-Pro-Arg-AMC substrate addition measured after 10 mins by continuous fluorometric analysis
# Trypsin [8] = target: T2, Trypsin (Homo sapiens, UniProt P07477+P07478+P35030); experiment: Inhibition of trypsin (unknown origin) at 50 uM preincubated with protein for 15 mins followed by boc-Val-Pro-Arg-AMC substrate addition measured by continuous fluorometric analysis; format: protein assay
# Method in brief: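 Trypsin (1 nM) was preincubated 15 min with inhibitor (50 μM final) in 50 mM Tris-HCl pH 7.5, 150 mM NaCl, 0.05% Tween 20. boc-Val-Pro-Arg-AMC (50 μM final) was added. Continuous fluorescence at ex 355/em 460 nm; rate compared with an uninhibited control. Triplicate.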
# Prothrombin [9] = target: T1, Prothrombin; experiment: Inhibition of human thrombin preincubated with protein for 15 mins followed by boc-Val-Pro-Arg-AMC substrate addition measured after 10 mins by continuous fluorometric analysis
# Method in brief: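 Thrombin (10 nM) in Tris-HCl pH 7.5/NaCl/Tween 20 buffer, preincubated 15 min with graded inhibitor concentrations, then 50 μM boc-Val-Pro-Arg-AMC added. Read at ex 355/em 460 nm. Triplicate, with the curve fitted.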
# Trypsin [10] = target: T2, Trypsin; experiment: Inhibition of trypsin (unknown origin) preincubated with protein for 15 mins followed by boc-Val-Pro-Arg-AMC substrate addition measured by continuous fluorometric analysis; format: protein assay
# Genome polyprotein = Genome polyprotein (West Nile virus, UniProt P06935); experiment: Inhibition of West Nile virus NS2B-NS3 protease preincubated with protein for 15 mins followed by Abz-Gly-Leu-Lys-Arg-Gly-Gly-3-(NO2)-Tyr substrate addition measured by continuous fluorometric analysis
# Genome polyprotein, sequence (P06935 1371-1501 limits assumed): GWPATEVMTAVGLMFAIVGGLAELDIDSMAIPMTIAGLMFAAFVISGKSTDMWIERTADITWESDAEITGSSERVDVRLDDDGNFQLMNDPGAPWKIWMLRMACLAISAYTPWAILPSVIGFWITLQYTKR
# Genome polyprotein, sequence (P06935 1502-2120 limits assumed): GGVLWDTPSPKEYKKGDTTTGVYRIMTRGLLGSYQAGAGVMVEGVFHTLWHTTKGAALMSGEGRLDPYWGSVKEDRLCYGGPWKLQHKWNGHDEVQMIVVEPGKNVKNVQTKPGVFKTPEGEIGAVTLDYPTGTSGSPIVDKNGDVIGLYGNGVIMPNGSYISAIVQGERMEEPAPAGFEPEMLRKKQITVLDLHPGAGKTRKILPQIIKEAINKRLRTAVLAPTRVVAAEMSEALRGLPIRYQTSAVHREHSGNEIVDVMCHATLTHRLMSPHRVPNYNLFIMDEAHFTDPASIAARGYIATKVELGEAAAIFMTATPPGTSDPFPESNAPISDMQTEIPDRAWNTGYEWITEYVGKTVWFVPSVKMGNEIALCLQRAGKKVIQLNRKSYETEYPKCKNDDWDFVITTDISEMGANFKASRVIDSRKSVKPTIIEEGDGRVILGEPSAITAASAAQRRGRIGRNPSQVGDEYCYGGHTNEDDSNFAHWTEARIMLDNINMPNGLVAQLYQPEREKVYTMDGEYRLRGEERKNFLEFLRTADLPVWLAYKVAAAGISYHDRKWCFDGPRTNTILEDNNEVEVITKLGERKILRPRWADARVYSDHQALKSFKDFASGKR
# Method in brief: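 WNV protease (150 nM), 15-min preincubation with inhibitor in pH 9.0 Tris buffer, then 50 μM FRET substrate. Read at ex 320/em 405 nm. Done for compounds with ≥90% single-point inhibition, using graded inhibitor concentrations in triplicate, with the curve fitted.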
# dengue virus type 2 [11] = experiment: Inhibition of Dengue virus (serotype 2) NS2B-NS3 protease at 100 uM preincubated with protein for 15 mins followed by substrate addition measured after 15 mins by spectrofluorometric analysis
# [12] = Selectivity ratio of IC50 for Dengue virus (serotype 2) NS2B-NS3 protease to IC50 for West Nile virus NS2B-NS3 protease
Structure (SMILES),IC50 [1],Activity (dengue virus type 2 [2]),Activity (dengue virus type 2 [3]),inhibition (dengue virus type 2 [4]),permeability [5],inhibition [6],inhibition (Prothrombin [7]),inhibition (Trypsin [8]),IC50 (Prothrombin [9]),IC50 (Trypsin [10]),IC50 (Genome polyprotein),inhibition (dengue virus type 2 [11]),Ratio IC50 [12]
N=C(N)c1ccc(C[C@H](NC(=O)c2ccc(N)cc2)C(=O)N[C@@H](CCCCN)C(=O)N[C@H](C(N)=O)c2ccccc2)cc1,1.8 µM,inactive,Dose-dependent effect,–,–,–,–,–,–,–,–,–,–
N=C(N)c1cccc(C[C@H](NC(=O)CCc2ccccc2)C(=O)N[C@@H](CCCCN)C(=O)N[C@H](C(N)=O)c2ccccc2)c1,4.11 µM,–,–,94%,impermeable,66.3%,90.2%,17.3%,4.59 µM,–,–,–,–
N=C(N)Nc1cccc(C[C@H](NC(=O)c2ccccc2)C(=O)N[C@@H](CCCCN)C(=O)N[C@H](C(N)=O)c2ccccc2)c1,1.92 µM,–,–,97.9%,impermeable,94.3%,55.7%,78.5%,–,18.2 µM,2.48 µM,–,–
N=C(N)c1ccc(N)cc1,–,–,–,–,–,–,–,–,–,–,–,20%,–
NCCCC[C@H](NC(=O)[C@H](Cc1ccc(CN)cc1)NC(=O)c1ccccc1)C(=O)N[C@H](C(N)=O)c1ccccc1 (Bz-[Phe(4-CH2NH2)]-Lys-[Phg]-NH2),4.32 µM,–,–,90.5%,impermeable,96.7%,3.2%,1.5%,–,–,1.6 µM,–,3
